Measured values published in ChEMBL document CHEMBL1287748, “Design, synthesis and in vitro antimalarial evaluation of triazole-linked chalcone and dienone hybrid compounds” (Bioorg Med Chem, 2010).

What was measured:
Plasmodium falciparum [1] = experiment: Antimalarial activity against chloroquine-sensitive Plasmodium falciparum D10 after 48 hrs; type: functional, organism-based; conditions: D10, 48 h
Summary of the method: (§1)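 P. falciparum asexual culture in RPMI 1640 with glucose, HEPES, hypoxanthine, 5% Albumax, bicarbonate and gentamicin, sorbitol-synchronized at ring stage when needed. DMSO stocks serially diluted twofold in medium and added to parasitized erythrocytes at 2% hematocrit. Incubation 48 h at 37 °C under 3% O2/4% CO2/93% N2. pLDH read-out with Malstat plus NBT/PES at 620 nm. Runs in duplicate on two occasions; IC50 fitted from dose–response curves.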

Plasmodium falciparum [2] = experiment: Antimalarial activity against chloroquine-resistant Plasmodium falciparum Dd2 after 48 hrs; type: functional, organism-based; conditions: Dd2, 48 h; summary of the method: as §1
Plasmodium falciparum [3] = experiment: Antimalarial activity against chloroquine-resistant Plasmodium falciparum W2 after 48 hrs by FACS analysis in presence of 10 % human serum; type: functional, organism-based; conditions: W2, 48 h
Summary of the method: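 W2 parasites grown in standard medium containing 10% human serum. Growth inhibition assay as in earlier published work, with parasite development scored by flow cytometry (FACS).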

[4] = Inhibition of beta-hematin formation assessed as equivalents of drug relative to hematin; type: functional
Summary of the method: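 Colorimetric assay quantifying a compound's inhibition of the conversion of hematin to beta-hematin. IC50 is expressed in equivalents of compound relative to hematin.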

| Compound | IC50 (Plasmodium falciparum [1]) | IC50 (Plasmodium falciparum [2]) | IC50 (Plasmodium falciparum [3]) | IC50 [4] |
| --- | --- | --- | --- | --- |
| COc1cc(/C=C/C(C)=O)ccc1OCc1cn(-c2ccnc3cc(Cl)ccc23)nn1 | 0.8 µM | 0.7 µM | – | – |
| C#CCOc1ccc(/C=C/C(=O)/C=C/c2ccc(OC)cc2)cc1OC | 11.8 µM | 10.7 µM | > 20 µM | – |
| C#CCOc1ccc(/C=C/C(=O)/C=C/c2ccc(F)cc2)cc1OC | 9.8 µM | 6.5 µM | 21.5 µM | – |
| C#CCOc1ccc(/C=C/C(=O)c2ccc(OC)cc2OC)cc1OC | – | 4.3 µM | – | 0.5 equiv |
| COc1cc(/C=C/C(=O)/C=C/c2ccc(F)cc2F)ccc1OCc1cn(-c2ccnc3cc(Cl)ccc23)nn1 | 10.2 µM | 6.5 µM | > 20 µM | – |
| COc1cc(/C=C/C(=O)/C=C/c2ccc(F)cc2F)ccc1OCc1cn([C@H]2C[C@H](n3cc(C)c(=O)[nH]c3=O)O[C@@H]2CO)nn1 | 1.4 µM | 1.7 µM | 12.4 µM | – |
| [N-]=[N+]=Nc1ccnc2cc(Cl)ccc12 | > 20 µM | > 20 µM | > 20 µM | – |
| C#CCOc1ccc(/C=C/C(=O)/C=C/c2ccc(OC)c(OC)c2OC)cc1OC | 0.9 µM | 1.4 µM | 9.2 µM | – |
| COc1cc(/C=C/C(=O)/C=C/c2ccc(OC)c(OC)c2OC)ccc1OCc1cn([C@H]2C[C@H](n3cc(C)c(=O)[nH]c3=O)O[C@@H]2CO)nn1 | 1.3 µM | 2.4 µM | 8.3 µM | – |
| C#CCOc1ccc(/C=C/C(=O)/C=C/c2ccc(OC)cc2OC)cc1OC | 5.4 µM | 4 µM | 18.9 µM | – |
| COc1ccc(/C=C/C(=O)/C=C/c2ccc(OCc3cn([C@H]4C[C@H](n5cc(C)c(=O)[nH]c5=O)O[C@@H]4CO)nn3)c(OC)c2)cc1 | 2.8 µM | 1.5 µM | 18.2 µM | – |
| COc1cc(/C=C/C(=O)/C=C/c2ccc(F)cc2)ccc1OCc1cn([C@H]2C[C@H](n3cc(C)c(=O)[nH]c3=O)O[C@@H]2CO)nn1 | 1.7 µM | 2.6 µM | – | – |
| COc1cc(C(=O)/C=C/c2ccc(OC)c(OC)c2OC)ccc1OCc1cn([C@H]2C[C@H](n3cc(C)c(=O)[nH]c3=O)O[C@@H]2CO)nn1 | 5.4 µM | 3.8 µM | 7.1 µM | – |
| COc1ccc(/C=C/C(=O)c2ccc(OCc3cn([C@H]4C[C@H](n5cc(C)c(=O)[nH]c5=O)O[C@@H]4CO)nn3)c(OC)c2)c(OC)c1 | 10.2 µM | 11.8 µM | 9 µM | – |
| COc1cc(C(=O)/C=C/c2ccc(F)cc2F)ccc1OCc1cn([C@H]2C[C@H](n3cc(C)c(=O)[nH]c3=O)O[C@@H]2CO)nn1 | 3.9 µM | 4.8 µM | 7.1 µM | – |
| C#CCOc1ccc(C(=O)/C=C/c2ccc(F)cc2)cc1OC | 7.2 µM | 7.7 µM | > 20 µM | – |
| C#CCOc1ccc(/C=C/C(=O)/C=C/c2ccc(F)cc2F)cc1OC | 11.9 µM | 9.3 µM | > 20 µM | – |
| C#CCOc1ccc(/C=C/C(=O)c2ccc(OC)cc2)cc1OC | – | 13.5 µM | – | – |
| COc1cc(C(=O)/C=C/c2ccc(OC)c(OC)c2OC)ccc1OCc1cn(-c2ccnc3cc(Cl)ccc23)nn1 | 0.3 µM | 0.3 µM | 0.5 µM | 4.1 equiv |
| COc1cc(C(=O)/C=C/c2ccc(Cl)cc2Cl)ccc1OCc1cn([C@H]2C[C@H](n3cc(C)c(=O)[nH]c3=O)O[C@@H]2CO)nn1 | 3.7 µM | 1.9 µM | 8.4 µM | – |
| COc1ccc(C(=O)/C=C/c2ccc(OCc3cn(-c4ccnc5cc(Cl)ccc45)nn3)c(OC)c2)cc1 | 0.6 µM | 2.2 µM | 5 µM | – |
| C#CCOc1ccc(C(=O)/C=C/c2ccc(F)cc2F)cc1OC | > 20 µM | 5.2 µM | 9.4 µM | – |
| COc1cc(C(=O)/C=C/c2ccc(F)cc2)ccc1OCc1cn(-c2ccnc3cc(Cl)ccc23)nn1 | 7.4 µM | 1.6 µM | 6.9 µM | 4.8 equiv |
| C#CCOc1ccc(C(=O)/C=C/c2ccc(OC)c(OC)c2OC)cc1OC | – | 2.4 µM | – | – |
| COc1cc(/C=C/C(=O)/C=C/c2ccc(OC)c(OC)c2OC)ccc1OCc1cn(-c2ccnc3cc(Cl)ccc23)nn1 | 2.5 µM | 2.1 µM | 18.5 µM | – |

| Compound | IC50 (Plasmodium falciparum [1]) | IC50 (Plasmodium falciparum [2]) | IC50 (Plasmodium falciparum [3]) | IC50 [4] |
| --- | --- | --- | --- | --- |
| C#CCOc1ccc(/C=C/C(=O)/C=C/c2ccc(Cl)cc2Cl)cc1OC | 9.2 µM | 9 µM | > 20 µM | – |
| C#CCOc1ccc(C(=O)/C=C/c2ccc(Cl)cc2Cl)cc1OC | 3.3 µM | 2.8 µM | 5 µM | – |
| COc1cc(/C=C/C(=O)/C=C/c2ccc(Cl)cc2Cl)ccc1OCc1cn([C@H]2C[C@H](n3cc(C)c(=O)[nH]c3=O)O[C@@H]2CO)nn1 | 1.4 µM | 1.7 µM | 9.1 µM | – |
| COc1ccc(C(=O)/C=C/c2ccc(OCc3cn([C@H]4C[C@H](n5cc(C)c(=O)[nH]c5=O)O[C@@H]4CO)nn3)c(OC)c2)c(OC)c1 | 1.5 µM | 4.4 µM | 5.4 µM | – |
| COc1cc(/C=C/C(=O)c2ccc(OC)c(OC)c2OC)ccc1OCc1cn([C@H]2C[C@H](n3cc(C)c(=O)[nH]c3=O)O[C@@H]2CO)nn1 | 3.3 µM | 3.7 µM | 5.4 µM | – |
| COc1cc(/C=C/C(C)=O)ccc1OCc1cn([C@H]2C[C@H](n3cc(C)c(=O)[nH]c3=O)O[C@@H]2CO)nn1 | 12 µM | 16.4 µM | – | – |
| Cc1cn([C@H]2C[C@H](N=[N+]=[N-])[C@@H](CO)O2)c(=O)[nH]c1=O [ZIDOVUDINE] | > 20 µM | > 20 µM | > 20 µM | – |
| COc1cc(C(=O)/C=C/c2ccc(F)cc2F)ccc1OCc1cn(-c2ccnc3cc(Cl)ccc23)nn1 | 4.1 µM | 2.1 µM | 10.6 µM | 1.6 equiv |
| COc1cc(C(=O)/C=C/c2ccc(F)cc2)ccc1OCc1cn([C@H]2C[C@H](n3cc(C)c(=O)[nH]c3=O)O[C@@H]2CO)nn1 | 7.3 µM | 6.1 µM | 6.6 µM | – |
| COc1ccc(/C=C/C(=O)c2ccc(OCc3cn(-c4ccnc5cc(Cl)ccc45)nn3)c(OC)c2)c(OC)c1 | 5.2 µM | 11.7 µM | 6.6 µM | Not Active |
| COc1cc(/C=C/C(=O)/C=C/c2ccc(F)cc2)ccc1OCc1cn(-c2ccnc3cc(Cl)ccc23)nn1 | 9.4 µM | 9.3 µM | > 20 µM | – |
| COc1ccc(/C=C/C(=O)/C=C/c2ccc(OCc3cn(-c4ccnc5cc(Cl)ccc45)nn3)c(OC)c2)c(OC)c1 | 5.1 µM | 6.4 µM | > 20 µM | – |
| COc1ccc(/C=C/C(=O)/C=C/c2ccc(OCc3cn(-c4ccnc5cc(Cl)ccc45)nn3)c(OC)c2)cc1 | 3 µM | 2.1 µM | 5.3 µM | – |
| COc1cc(C=O)ccc1OCc1cn(-c2ccnc3cc(Cl)ccc23)nn1 | > 20 µM | > 20 µM | – | – |
| CCN(CC)CCCC(C)Nc1ccnc2cc(Cl)ccc12 (stereo unspecified) [CHLOROQUINE] | – | – | – | 1.91 equiv |
| C#CCOc1ccc(/C=C/C(C)=O)cc1OC | 9.7 µM | 7.5 µM | > 20 µM | – |
| C#CCOc1ccc(/C=C/C(=O)c2ccc(OC)c(OC)c2OC)cc1OC | – | 2.8 µM | – | – |
| COc1ccc(/C=C/C(=O)/C=C/c2ccc(OCc3cn([C@H]4C[C@H](n5cc(C)c(=O)[nH]c5=O)O[C@@H]4CO)nn3)c(OC)c2)c(OC)c1 | 1.3 µM | 1.2 µM | 14.5 µM | – |
| COc1cc(/C=C/C(=O)c2ccc(OC)c(OC)c2OC)ccc1OCc1cn(-c2ccnc3cc(Cl)ccc23)nn1 | 0.4 µM | 0.4 µM | 0.6 µM | 0.2 equiv |
| C#CCOc1ccc(C(=O)/C=C/c2ccc(OC)cc2OC)cc1OC | > 20 µM | 14.5 µM | – | – |
| Clc1ccc2c(-n3cc(COc4ccccc4)nn3)ccnc2c1 | > 20 µM | > 20 µM | – | – |
| COc1cc(/C=C/C(=O)/C=C/c2ccc(Cl)cc2Cl)ccc1OCc1cn(-c2ccnc3cc(Cl)ccc23)nn1 | 19 µM | 16.8 µM | > 20 µM | – |
| COc1ccc(C(=O)/C=C/c2ccc(OCc3cn([C@H]4C[C@H](n5cc(C)c(=O)[nH]c5=O)O[C@@H]4CO)nn3)c(OC)c2)cc1 | 2.9 µM | 6.1 µM | 8 µM | – |
| COc1ccc(C(=O)/C=C/c2ccc(OCc3cn(-c4ccnc5cc(Cl)ccc45)nn3)c(OC)c2)c(OC)c1 | 0.04 µM | 0.07 µM | 0.09 µM | 1.6 equiv |
| COc1cc(C(=O)/C=C/c2ccc(Cl)cc2Cl)ccc1OCc1cn(-c2ccnc3cc(Cl)ccc23)nn1 | 6 µM | 1.9 µM | 11.5 µM | – |
